Values after ≈ are worked out from the molar mass of the structure shown.
Experiments:
[1] = Cytotoxicity against human Hep2 cells assessed as cell survival fraction at 10 ug/ml after 24 hrs by trypan blue exclusion assay (reference value: 97 to 98%); format: cell-based; conditions: HEp-2 cells, read-out: Survival
[2] = test system: Enterobacter sp.; assay: Antibacterial activity against Enterobacter spp. assessed as growth inhibition after 18 to 22 hrs by broth microdilution method; format: functional
Procedure, shortened: (§1)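 Bacterial isolates subcultured for purity, identified conventionally. Broth microdilution per NCCLS in Mueller-Hinton II broth; plates with growth control (no compound) and medium-only control, incubated 18-22 h at 35 °C. MIC taken as lowest concentration giving complete growth inhibition by unaided eye.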

[3] = test system: Enterococcus faecalis; assay: Antibacterial activity against […] assessed as growth inhibition after 18 to 22 hrs by broth microdilution method; format: functional; procedure, shortened: as §1
[4] = Cytotoxicity against human Hep2 cells assessed as cell survival fraction at 0.5 ug/ml after 24 hrs by trypan blue exclusion assay (reference value: 97 to 98%); format: cell-based; conditions: HEp-2 cells, read-out: Survival
[5] = test system: Klebsiella oxytoca; assay: Antibacterial activity against Klebsiella oxytoca assessed as growth inhibition after 18 to 22 hrs by broth microdilution method; format: functional; procedure, shortened: as §1
[6] = test system: Staphylococcus aureus; assay: Antibacterial activity against Staphylococcus aureus assessed as growth inhibition after 18 to 22 hrs by broth microdilution method; format: functional; procedure, shortened: as §1
[7] = test system: Escherichia coli; assay: Antibacterial activity against Escherichia coli assessed as growth inhibition after 18 to 22 hrs by broth microdilution method; format: functional; procedure, shortened: as §1
[8] = Cytotoxicity against human Hep2 cells assessed as cell survival fraction at 50 ug/ml after 24 hrs by trypan blue exclusion assay (reference value: 97 to 98%); format: cell-based; conditions: HEp-2 cells, read-out: Survival
[9] = test system: Pichia kudriavzevii; assay: Anticandida activity against Candida krusei clinical isolate assessed as growth inhibition after 24 hrs by broth microdilution method; format: functional
Procedure, shortened: (§2)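 Clinical Candida isolates subcultured for purity and optimal growth before testing; compounds dissolved in DMSO. Broth microdilution per NCCLS in Sabouraud dextrose broth, serial dilutions, inoculum about 10³/mL, with growth control and medium-only control; 24 h incubation at 37 °C. MIC is the lowest concentration giving complete visible inhibition.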

[10] = Cytotoxicity against human Hep2 cells assessed as cell survival fraction at 0.05 ug/ml after 24 hrs by trypan blue exclusion assay (reference value: 97 to 98%); format: cell-based; conditions: HEp-2 cells, read-out: Survival
[11] = test system: [Candida] sake; assay: Anticandida activity against Candida sake clinical isolate assessed as growth inhibition after 24 hrs by broth microdilution method; format: functional; conditions: Fermentozyma sake; procedure, shortened: as §2
[12] = Cytotoxicity against human Hep2 cells assessed as reduction of cell viability after 24 hrs by trypan blue exclusion assay; format: cell-based; conditions: HEp-2 cells
Procedure, shortened: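 Hep2 cells in DMEM with 10% FBS, penicillin-streptomycin, 5% CO₂, 37 °C. Cells at 1 × 10⁵/mL exposed 24 h to seven concentrations (0.005-100 µg/mL), DMSO ≤0.5% final; controls were medium alone, DMSO, and 1 mM sodium nitroprusside. Cells scraped, allowed 30 min recovery, mixed 1:1 with 0.4% trypan blue, counted by hemocytometer by two operators.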

[13] = test system: Staphylococcus warneri; assay: Antibacterial activity against Staphylococcus warneri assessed as growth inhibition after 18 to 22 hrs by broth microdilution method; format: functional; procedure, shortened: as §1
[14] = test system: Candida albicans; assay: Anticandida activity against Candida albicans clinical isolate assessed as growth inhibition after 24 hrs by broth microdilution method; format: functional; procedure, shortened: as §2
[15] = test system: Candida tropicalis; assay: Anticandida activity against Candida tropicalis clinical isolate assessed as growth inhibition after 24 hrs by broth microdilution method; format: functional; procedure, shortened: as §2
[16] = test system: Streptococcus alpha-hemolyticus; assay: Antibacterial activity against Streptococcus alpha-hemolyticus assessed as growth inhibition after 18 to 22 hrs by broth microdilution method
[17] = Cytotoxicity against human Hep2 cells assessed as cell survival fraction at 0.005 ug/ml after 24 hrs by trypan blue exclusion assay (reference value: 97 to 98%); format: cell-based; conditions: HEp-2 cells, read-out: Survival
[18] = test system: Nakaseomyces glabratus; assay: Anticandida activity against Candida glabrata clinical isolate assessed as growth inhibition after 24 hrs by broth microdilution method; format: functional; procedure, shortened: as §2
[19] = test system: Proteus mirabilis; assay: Antibacterial activity against Proteus mirabilis assessed as growth inhibition after 18 to 22 hrs by broth microdilution method; format: functional; procedure, shortened: as §1
[20] = test system: Candida parapsilosis; assay: Anticandida activity against Candida parapsilosis clinical isolate assessed as growth inhibition after 24 hrs by broth microdilution method; format: functional; conditions: Lodderomyces parapsilosis; procedure, shortened: as §2
[21] = Cytotoxicity against human Hep2 cells assessed as cell survival fraction at 100 ug/ml after 24 hrs by trypan blue exclusion assay (reference value: 97 to 98%); format: cell-based; conditions: HEp-2 cells, read-out: Survival
[22] = Cytotoxicity against human Hep2 cells assessed as cell survival fraction at 5 ug/ml after 24 hrs by trypan blue exclusion assay (reference value: 97 to 98%); format: cell-based; conditions: HEp-2 cells, read-out: Survival

| SMILES | viability at 24 h, 10 ug/ml [1] [%] | MIC [2] [µg/mL] | MIC [3] [µg/mL] | viability at 24 h, 0.5 ug/ml [4] [%] | MIC [5] [µg/mL] | MIC [6] [µg/mL] | MIC [7] [µg/mL] | viability at 24 h, 50 ug/ml [8] [%] | MIC [9] [µg/mL] | viability at 24 h, 0.05 ug/ml [10] [%] | MIC [11] [µg/mL] | CC50 at 24 h [12] [µg/mL] | MIC [13] [µg/mL] | MIC [14] [µg/mL] | MIC [15] [µg/mL] | MIC [16] [µg/mL] | viability at 24 h, 0.005 ug/ml [17] [%] | MIC [18] [µg/mL] | MIC [19] [µg/mL] | MIC [20] [µg/mL] | other results |
| --- | --- | --- | --- | --- | --- | --- | --- | --- | --- | --- | --- | --- | --- | --- | --- | --- | --- | --- | --- | --- | --- |
| C/C(=N\Nc1nc(-c2ccc(Cl)cc2Cl)cs1)C1CCCCC1 | 88 | > 256 | > 256 | 95 | > 256 | > 256 | > 256 | 0 | 2 (≈ 5.43 µM) | 96 | 2 (≈ 5.43 µM) | 42 (≈ 114 µM) | > 256 | 0.25 (≈ 0.679 µM) | 2 (≈ 5.43 µM) | > 256 | 97.2 | 2 (≈ 5.43 µM) | > 256 | 2 (≈ 5.43 µM) | viability at 24 h, 100 ug/ml [21]: 0%; viability at 24 h, 5 ug/ml [22]: 94% |
| Clc1ccc(-c2csc(NN=C3CCCCCCC3)n2)c(Cl)c1 | 87.5 | > 256 | > 256 | 92.4 | > 256 | > 256 | > 256 | 0 | 2 (≈ 5.43 µM) | 93 | 2 (≈ 5.43 µM) | 41 (≈ 111 µM) | > 256 | 0.5 (≈ 1.36 µM) | 2 (≈ 5.43 µM) | > 256 | 94 | 2 (≈ 5.43 µM) | > 256 | 8 (≈ 21.7 µM) | viability at 24 h, 100 ug/ml [21]: 0%; viability at 24 h, 5 ug/ml [22]: 90% |
| C=CCC/C(C)=N/Nc1nc(-c2ccc(OC)cc2)cs1 | 72.4 | > 256 | > 256 | 83 | > 256 | > 256 | > 256 | 0 | 2 (≈ 6.64 µM) | 91.2 | 2 (≈ 6.64 µM) | 35 (≈ 116 µM) | > 256 | 0.5 (≈ 1.66 µM) | 2 (≈ 6.64 µM) | > 256 | 94 | 0.5 (≈ 1.66 µM) | > 256 | 2 (≈ 6.64 µM) | viability at 24 h, 100 ug/ml [21]: 0%; viability at 24 h, 5 ug/ml [22]: 84% |
| CCCC/C(CC)=N/Nc1nc(-c2ccc(OC)cc2)cs1 | 70.2 | > 256 | > 256 | 84 | > 256 | > 256 | > 256 | 0 | 2 (≈ 6.3 µM) | 90.2 | 2 (≈ 6.3 µM) | 35 (≈ 110 µM) | > 256 | 0.25 (≈ 0.788 µM) | 2 (≈ 6.3 µM) | > 256 | 93 | 0.5 (≈ 1.58 µM) | > 256 | 2 (≈ 6.3 µM) | viability at 24 h, 100 ug/ml [21]: 0%; viability at 24 h, 5 ug/ml [22]: 81% |
| CCC(CC)=NNc1nc(-c2ccc(C)cc2)cs1 | 72.4 | > 256 | > 256 | 86 | > 256 | > 256 | > 256 | 67 | 2 (≈ 7.32 µM) | 92.2 | 2 (≈ 7.32 µM) | ≥ 100 | > 256 | 0.5 (≈ 1.83 µM) | 2 (≈ 7.32 µM) | > 256 | 94.6 | 0.25 (≈ 0.914 µM) | > 256 | 2 (≈ 7.32 µM) | viability at 24 h, 100 ug/ml [21]: 77%; viability at 24 h, 5 ug/ml [22]: 84% |
| CCC/C(C)=N/Nc1nc(-c2ccc(OC)cc2)cs1 | 75.5 | > 256 | > 256 | 88 | > 256 | > 256 | > 256 | 0 | 2 (≈ 6.91 µM) | 90 | 2 (≈ 6.91 µM) | 36 (≈ 124 µM) | > 256 | 0.25 (≈ 0.864 µM) | 2 (≈ 6.91 µM) | > 256 | 92 | 2 (≈ 6.91 µM) | > 256 | 2 (≈ 6.91 µM) | viability at 24 h, 100 ug/ml [21]: 0%; viability at 24 h, 5 ug/ml [22]: 83% |

Reference: ChEMBL document CHEMBL2401735, “Synthesis and cytotoxicity of novel (thiazol-2-yl)hydrazine derivatives as promising anti-Candida agents” (Eur J Med Chem, 2013)
